In ChEMBL document CHEMBL4513216, “Probing the Open Global Health Chemical Diversity Library for Multistage-Active Starting Points for Next-Generation Antimalarials” (ACS Infect Dis, 2020):

Assay: Toxicity liver stage against HepG2, at 10uM
Format: cell-based
Set-up: test concentration 10 uM, cell line HepG2-A16-CD81EGFP
Conditions: human, HepG2-A16-CD81EGFP cells; read-out: INHIBITION
Outline: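 Uninfected HepG2-A16-CD81EGFP cells, 3 × 10^3 per well, 1536-well, plated on prespotted compound at 10 μM final, parasite-free screening media added to match infected plates; puromycin 10 μM positive, DMSO 0.5% negative; run in parallel with 48 h PbLuc assay at 37 °C, 5% CO2; viability by CellTiter-Glo luminescence, normalized to controls.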
With `CC(C)CN1C(=O)C[C@@H]2[C@@H]1CCN2Cc1cccc(C#N)c1` the cytotoxicity at 10 µM was -66.4%.
`CN(C)CCN1CCO[C@H]2CN(C(=O)C3CCOCC3)C[C@H]21` showed a cytotoxicity at 10 µM of 1.58%.
In the case of `CCc1nnsc1C(=O)N1CCCC(c2nc3ccccc3[nH]2)C1` (stereo not given), the cytotoxicity at 10 µM was 4.52%.
Work on `CC(C)(C)Cc1noc2ncc(C(=O)N3CCSCC3)cc12` yielded a cytotoxicity at 10 µM of -0.779%.
`CCN1CCN(S(=O)(=O)c2cc(C)c(Cl)cc2C)CC1` showed a cytotoxicity at 10 µM of -3.89%.
With `CS(=O)(=O)N1CCC(NC(=O)COc2ccc3ccccc3c2)CC1` the cytotoxicity at 10 µM was -5.56%.
`CCC(Nc1nc(C2CCCC2)nc2c1cnn2C)c1ccncc1` (stereo not given) gave a cytotoxicity at 10 µM of -39.6%.
In the case of `O=C(c1cnccn1)N1C[C@@H](OCc2ccncc2)[C@@H]2OCCC[C@@H]21`, the cytotoxicity at 10 µM was -2.91%.
`CC1(c2ccc(Br)cc2)CC(=O)N(CCC#N)C1=O` (stereo not given) showed a cytotoxicity at 10 µM of 0.923%.
For `O=C(CC(F)(F)F)N1C[C@@H]2CC[C@H]1CN(Cc1ccccc1)C2`, the cytotoxicity at 10 µM was -3.63%.
For `CC(C)(C)c1n[nH]c(C2CN(Cc3nnc(C4CCC4)o3)CCO2)n1` (stereo not given), the cytotoxicity at 10 µM was -8.24%.
In the case of `O=C1CC(N2CCN(c3ccc(O)cc3)CC2)C(=O)N1Cc1cccs1` (stereo not given), the cytotoxicity at 10 µM was 5.77%.
With `CC(=O)NCCNC(=O)c1sc(-c2ccc(Cl)s2)nc1C` the cytotoxicity at 10 µM was -1.28%.
`CC(C)N(Cc1nc2c(cnn2C)c(=O)[nH]1)c1ccccc1` gave a cytotoxicity at 10 µM of -12.6%.
Compound `COc1ccc(C(=O)N2C[C@@H](C(=O)O)[C@H](c3cccc(F)c3)C2)c(O)c1` has a cytotoxicity at 10 µM of 6.03%.
Compound `CCN(CC(=O)Nc1cc(Cl)ccc1C)C(=O)c1cnccn1` has a cytotoxicity at 10 µM of -0.12%.
With `Cc1nccn1-c1cc(CNC(=O)CCC2CCCO2)ccn1` (stereo not given) the cytotoxicity at 10 µM was -3.09%.
`CCc1ccc(CN(CC)Cc2ccc(S(=O)(=O)NC)cc2)cc1` gave a cytotoxicity at 10 µM of -8.55%.
`Cc1nn(C(C)C)c(C)c1CN1CCN(C2CCCCC2)C(=O)C1` gave a cytotoxicity at 10 µM of 6.63%.
`NC1CCC(NC(=O)c2ccc3nc(-c4ccc(F)cc4)cn3c2)CC1` (stereo not given) gave a cytotoxicity at 10 µM of -17.7%.
`Cc1cc(C(=O)N2CCN(C(=O)CCC3CCCCC3)CC2)n(C)n1` gave a cytotoxicity at 10 µM of -3.06%.
`COc1ncccc1CN1C[C@H](C(=O)N2CCCO2)[C@@H]2CCO[C@@H]2C1` showed a cytotoxicity at 10 µM of 11.2%.
Compound `CC(C)CCC(=O)N1CC[C@@H]2[C@H](CC1)N(S(C)(=O)=O)CCS2(=O)=O` has a cytotoxicity at 10 µM of 3.7%.
In the case of `CC(=O)NC1CCN(c2c(C#N)cnc3c(C)cc(F)cc23)CC1`, the cytotoxicity at 10 µM was 7.72%.
`CC(C)CCC(=O)N1CCC2(CC1)OCCO2` showed a cytotoxicity at 10 µM of -0.457%.
`CN1CCC(c2cccc(Cc3ccccc3)n2)CC1` gave a cytotoxicity at 10 µM of -9.24%.
For `COC(=O)N1CC(C)=C(C)CN1C(=O)Nc1ccc(Cl)c(Cl)c1`, the cytotoxicity at 10 µM was -1.53%.
With `O=C(C1CC1)N1CCC2(CC1)COCCN2Cc1ccc(F)cc1` the cytotoxicity at 10 µM was -69.4%.
With `C[C@@H]1CN(C(=O)c2ccc(C#N)nc2)CC[C@@]1(O)C1CCOCC1` the cytotoxicity at 10 µM was -11.5%.
`Cc1nnc(CN(C)Cc2nc3c(s2)CCCC3)o1` gave a cytotoxicity at 10 µM of -1.42%.
With `CN(Cc1cccnc1)CC1CC12CCCC2` (stereo not given) the cytotoxicity at 10 µM was -0.243%.
For `CCc1ccc(NC(=O)C2OC(c3cccs3)=NN2C(C)=O)cc1` (stereo not given), the cytotoxicity at 10 µM was 4.64%.
`Cc1cc(C)cc(OCCN(C)Cc2cscn2)c1` showed a cytotoxicity at 10 µM of 6.56%.
In the case of `CCOc1ccc(N2CCCN=C2NC(=O)c2cccc(OC)c2)cc1`, the cytotoxicity at 10 µM was 5.2%.
Work on `Cc1nc(S(=O)(=O)N2CCc3[nH]nc(CCC(C)C)c3C2)cn1C` yielded a cytotoxicity at 10 µM of 10.2%.
For `CCn1ncc2c1CCCC2NCc1ccc(OC)c(C)c1` (stereo not given), the cytotoxicity at 10 µM was -8%.
`CC(=O)N1CCC2(CCCN(S(=O)(=O)c3ccc(F)cc3)C2)C1` (stereo not given) showed a cytotoxicity at 10 µM of 2.26%.
Work on `OCCN1CCCC(c2cccc(-c3ccccc3F)n2)C1` (stereo not given) yielded a cytotoxicity at 10 µM of 5.68%.
In the case of `Cn1nc(CNC(=O)C2COc3ccccc3O2)cc1C1CC1` (stereo not given), the cytotoxicity at 10 µM was 7.52%.
`CC(c1cn2ncsc2n1)n1cc2[nH]cccc-2c1=O` (stereo not given) showed a cytotoxicity at 10 µM of -3.74%.
In the case of `Cc1nnc(NC(=O)CN(C)C2CCCN(c3cccnn3)C2)s1` (stereo not given), the cytotoxicity at 10 µM was -5.64%.
Work on `CC(C)(O)CN1CCN(C(=O)COC2CCCC2)CC1` yielded a cytotoxicity at 10 µM of 1.46%.
With `CCOCC1CCN(C(=O)Nc2ccc(-c3csnn3)cc2)C1` (stereo not given) the cytotoxicity at 10 µM was 13.7%.
Work on `COc1ccc(Cl)cc1NCc1cc(C)on1` yielded a cytotoxicity at 10 µM of -7.13%.
Compound `CC(C)(O)CN1CC(C)(C)CN(C(=O)CCc2ccccc2)CC1=O` has a cytotoxicity at 10 µM of 2.37%.
Work on `Cc1nn(C)c(C)c1CN(C)C(=O)c1cc(NC(=O)C2CC2)n(C)n1` yielded a cytotoxicity at 10 µM of 3.38%.
For `O=C(c1ccnn1COc1ccc(Cl)cc1)N1CCCC1`, the cytotoxicity at 10 µM was -2.34%.
Work on `COCCn1ccc2cc(C(=O)NC3CCOC(C)(C)C3)ccc21` (stereo not given) yielded a cytotoxicity at 10 µM of -0.508%.
`O=C(NCc1ccco1)c1ccc(N2CCOCC2)cc1` showed a cytotoxicity at 10 µM of 4.31%.
In the case of `Cc1cc(C)n(C2CN(Cc3ccc(C(=O)N4CCCC4)cc3)C2)n1`, the cytotoxicity at 10 µM was 1.89%.
Compound `CC(C)c1n[nH]c(C2CN(C(=O)CCc3cscn3)CCO2)n1` (stereo not given) has a cytotoxicity at 10 µM of -1.51%.
With `CC(C)Cc1ncc2c(n1)CN(c1cc(NCCO)nc(N)n1)C2` the cytotoxicity at 10 µM was -2.68%.
For `O=C(c1cnccn1)N1C[C@@H]2[C@@H](C1)OCC(=O)N2CC1CCCC1`, the cytotoxicity at 10 µM was 1.58%.
With `CN(C)CCNC(=O)c1cc2n(n1)CCN(C(=O)c1ccco1)C2` the cytotoxicity at 10 µM was 2.52%.
`CCn1cc(C(=O)NCC(OC)c2cccc(Cl)c2)cn1` (stereo not given) showed a cytotoxicity at 10 µM of -8.87%.
`CC(NC(=O)NCCCn1cncn1)c1ccc(F)cc1` (stereo not given) gave a cytotoxicity at 10 µM of -9.92%.
Work on `COC(=O)C1CCN(C(=O)c2nnc3ccc(C)cc3n2)CC1` yielded a cytotoxicity at 10 µM of 11.7%.
`Cc1cnc(CNC(=O)[C@@]23CCO[C@@H]2CCNC3)cn1` gave a cytotoxicity at 10 µM of -108%.
`Cc1ccc(C(=O)NCC2CCN(Cc3ccccc3C#N)C2)cn1` (stereo not given) showed a cytotoxicity at 10 µM of 1.48%.
In the case of `COC(=O)c1ccc(C2CC(=O)Oc3cc(C)[nH]c(=O)c32)cc1` (stereo not given), the cytotoxicity at 10 µM was -3.86%.
`Cc1ccc(C(C)NC(=O)CNCCn2cccn2)cc1C` (stereo not given) showed a cytotoxicity at 10 µM of -6.63%.
For `Cc1ncc2c(n1)CN(CCOc1ccc3c(c1)CCC(=O)N3)CC2`, the cytotoxicity at 10 µM was -8.12%.
`COCCN1CCO[C@@H]2CN(Cc3ccc(C)s3)C[C@@H]2C1` gave a cytotoxicity at 10 µM of -8.81%.
Compound `Cn1nc2c(cc1=O)CN(Cc1nnc(-c3ccc(F)cc3)o1)CC2` has a cytotoxicity at 10 µM of -9.47%.
For `COCCN1CCCC1Cn1nc(C)cc1C` (stereo not given), the cytotoxicity at 10 µM was 1.31%.
`O=S1(=O)CCN(CCCc2ccc(Cl)cc2)CC1` gave a cytotoxicity at 10 µM of 1.91%.
`O=C(NCCc1cccs1)[C@H]1CO[C@H]2CCN(C3CCC3)C[C@H]2C1` gave a cytotoxicity at 10 µM of -116%.
`Cn1ccc(CNC(=O)Nc2ccc(S(=O)(=O)C(F)F)cc2)c1` gave a cytotoxicity at 10 µM of 5.93%.
In the case of `Cc1ccc(C2CSCCN2C(=O)c2cccnc2)cc1` (stereo not given), the cytotoxicity at 10 µM was -4.11%.
For `C[C@@H]1CN(C2CCOCC2)C[C@]12CCN(c1cccnc1)C2=O`, the cytotoxicity at 10 µM was 5.95%.
In the case of `CN(C)C(=O)CN1CCn2cc(Cn3cccn3)nc2C1`, the cytotoxicity at 10 µM was 4.96%.
Compound `Cc1ccccc1-c1ncc(CNCc2csc(C(C)C)n2)s1` has a cytotoxicity at 10 µM of 0.264%.
Compound `CCOCC1c2c(ncn2C)CCN1C(=O)c1cnc(C)cn1` (stereo not given) has a cytotoxicity at 10 µM of -108%.
`CCn1cnnc1CNC(=O)NC(C)c1cccs1` (stereo not given) gave a cytotoxicity at 10 µM of -4.92%.
For `O=C(NCc1cccs1)[C@@H]1CC[C@@H]2[C@@H](CCN2c2ncccn2)O1`, the cytotoxicity at 10 µM was -0.53%.
`O=C(Nc1nc2c(s1)CN(S(=O)(=O)C1CC1)CC2)c1cccc(Cl)c1` showed a cytotoxicity at 10 µM of 1.55%.
With `Cc1nc(-c2cccnc2)ncc1C(=O)N1CCC(C(C)N(C)C)CC1` (stereo not given) the cytotoxicity at 10 µM was -1.8%.
`O=C(C1CCS(=O)(=O)CC1)N1CCC(c2ccc(F)cc2)C1` (stereo not given) gave a cytotoxicity at 10 µM of -60.1%.
`Cn1nccc1C(=O)N1CCOC(Cc2ccc(Cl)cc2)C1` (stereo not given) showed a cytotoxicity at 10 µM of -26%.
In the case of `COc1cc(N2C[C@@H]3COC[C@]3(C(=O)NC3CC(F)(F)C3)C2)ncn1`, the cytotoxicity at 10 µM was 14.7%.
